Compounds with a hit are over-represented: about 3.7% of the library has one in this group of screens.
KCNK9 block: blocks the human KCNK9 two-pore domain potassium channel. Q9NPC2. HEK293 KCNK9, FluxOR thallium flux fluorescence; active compounds read low. B-score at 10 µM. 310,000 tested, 1.2% active;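 active = ratio B-score over 3 SD below the library mean, with starting fluorescence within 5 SD of its mean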;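 also: negative B-score means less thallium flux so channel inhibition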
KCNK3 inh: human KCNK3 channel inhibition, primary screen; O14649; 340,000 tested, 0.84% active; CHO-KCNK3 thallium flux, FluxOR fluorescence; active compounds read low; B-score at 10 µM;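 active = B-score under library mean minus 4 SD, starting fluorescence ratio at most library mean plus 5 SD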;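 also: more negative B-score means stronger inhibition of thallium flux through KCNK3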
KCNQ1 pot: potentiators or activators of human KCNQ1 potassium channel. P51787. CHO-K1 KCNQ1, thallium flux FluxOR fluorescence; active compounds read high. B-score at 10 µM. 310,000 tested, 0.35% active. AID 2648;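 active = fluorescence ratio B-score, a plate-corrected score, at least three library SD, with initial intensity B-score within 5 SD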
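Schedule – 37 °C overnight plating, 90-min dark dye load, 20-min compound pretreatment · System – stable KCNQ1 CHO-K1 line · Probe or stimulus – thallium- and potassium-containing depolarizing buffer · Measured by – kinetic FluxOR fluorescence, 10 s baseline plus 110 s post-stimulus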
hERG protect: shields human hERG channel from block by proarrhythmic agents | 310,000 tested, 0.51% active | CHO-hERG, FluxOR thallium flux, dofetilide IC70 present | Q12809 | activation (rescue from dofetilide block), less the hit threshold, % at 10 µM;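 active = activation above the mean of controls blocked by dofetilide plus 5 SD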;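 also: thallium influx through hERG after potassium depolarization seen as dye fluorescence rise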
KCNQ1 inh: inhibitors of human KCNQ1 potassium channel | P51787 | CHO-K1 KCNQ1, FluxOR thallium flux fluorescence; active compounds read high | B-score at 10 µM | 310,000 tested, 1.3% active;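 active = compounds whose thallium flux B-score, printed positive for inhibition, exceeds three library SD while starting fluorescence stays within three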;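 also: channel opened by potassium depolarization with thallium stimulus after 20 min compound exposure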
Kir21 block: blocks the mouse Kir2.1 inward-rectifier potassium channel. P35561. HEK293-Kir2.1, FluxOR thallium flux fluorescence; active compounds read low. AID 1672. B-score at 10 µM. 310,000 tested, 0.85% active;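 active = fluorescence ratio B-score at or below minus 3 SD of library scores, with starting-brightness B-score within 2 SD, cut at about -4.2 in these data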;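 also: channel flux triggered by added potassium and thallium sulfate stimulus; B-score of peak minus minimum fluorescence over baseline after thallium stimulus; more negative B-score means stronger Kir2.1 block with less thallium influx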
Target sequence (P35561 whole entry, looked up): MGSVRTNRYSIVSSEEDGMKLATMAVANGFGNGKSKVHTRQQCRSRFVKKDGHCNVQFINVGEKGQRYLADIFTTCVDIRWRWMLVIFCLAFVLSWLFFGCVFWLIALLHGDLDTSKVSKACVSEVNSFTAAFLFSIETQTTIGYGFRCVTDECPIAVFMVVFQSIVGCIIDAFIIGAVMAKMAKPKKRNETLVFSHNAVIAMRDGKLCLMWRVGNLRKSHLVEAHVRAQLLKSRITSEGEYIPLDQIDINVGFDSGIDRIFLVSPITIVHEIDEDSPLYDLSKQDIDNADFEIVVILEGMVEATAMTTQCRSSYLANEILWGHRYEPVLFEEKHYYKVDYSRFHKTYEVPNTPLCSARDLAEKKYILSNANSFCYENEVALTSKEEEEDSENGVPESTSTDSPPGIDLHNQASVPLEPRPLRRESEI
KCNQ1 block val: confirmation of human KCNQ1 potassium channel inhibitors; shares compounds with KCNQ1 inh; KCNQ1 cell line, FluxOR thallium flux fluorescence; inhibition, % at 10 µM; 1,600 tested, 93% active; AID 588353;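 active = primary screen active, with duplicate mean exceeding buffer control mean plus 3 SD of buffer wells, cut at about 28% in these data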
CHO KCNQ1 ctr: counter-screen for KCNQ1 inhibitors: effect in parental CHO cells; shares compounds with KCNQ1 inh; parental CHO-K1, FluxOR thallium flux fluorescence ratio; active compounds read low; zero means no signal rise above baseline; fluorescence ratio (Tl flux) at 10 µM; 1,600 tested, 21% active; AID 588366;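 active = mean of duplicate thallium-flux fluorescence ratios in parental host cells more than 5 SD below the buffer control mean, cut at about 0.38 in these data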;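 also: ratio is peak minus minimum fluorescence divided by baseline fluorescence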
KCNQ1 ephys val: blocks human KCNQ1 current in automated patch clamp. KCNQ1-CHO cells. calls only at 10 µM. shares compounds with KCNQ1 inh. 490 tested, 20% active;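 active = KCNQ1 current drop exceeding 3 SD of negative control wells, seen in both duplicate runs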;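 also: steady state current during a 2 s step from -80 to +40 mV; negative values mean current inhibition and positive values mean potentiation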
KCNQ2 inh: rat KCNQ2 inhibition in KCNQ1 inhibitor specificity screen | AID 651746 | inhibition, % at 10 µM | shares compounds with KCNQ1 inh | KCNQ2 cells, FluxOR thallium flux fluorescence | 1,600 tested, 71% active;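 active = mean percent inhibition of the KCNQ2 thallium signal more than 5 SD above the buffer-only control wells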;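 also: KCNQ2 expressed in CHO cells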
KCNQ1 KCNE1 spec: human KCNQ1/KCNE1 inhibition in KCNQ1 specificity screen | shares compounds with KCNQ1 inh | KCNQ1/KCNE1 cells, FluxOR thallium flux fluorescence | inhibition, % at 10 µM | 1,600 tested, 77% active | AID 652147;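 active = mean percent inhibition of duplicate wells above the buffer-only control mean plus 3 SD of those controls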
Large screens that a line does not name were inactive (follow-up assays come after a bar, where shown).

O=C(NCC1(c2ccccc2)CCCC1)c1cccc(Br)c1	KCNQ1 inh 6 | KCNQ1 block val 106 | CHO KCNQ1 ctr inactive | KCNQ1 ephys val active | KCNQ2 inh 112% | KCNQ1 KCNE1 spec 147%
Cc1ccccc1NC(=O)Nc1ccc(C(F)(F)F)cc1	KCNQ1 inh 6 | KCNQ1 block val 134 | CHO KCNQ1 ctr inactive | KCNQ1 ephys val inactive | KCNQ2 inh 101% | KCNQ1 KCNE1 spec inactive
COC(=O)c1ccccc1N/C=C1\CCc2c(c(C)nn2-c2ccccn2)C1=O	KCNQ1 inh 6 | KCNQ1 block val 96 | CHO KCNQ1 ctr inactive | KCNQ1 ephys val inactive | KCNQ2 inh 97% | KCNQ1 KCNE1 spec 141%
COc1cc(Cl)ccc1NC(=S)N(CCN1CCOCC1)C1CCN(C(C)=O)CC1	none
CN1CCN(C(=O)NCC23CC4CC(CC(C4)C2)C3)CC1	none
COc1ccc(CCC(C)NCCc2ccc(Cl)cc2Cl)cc1 (configuration not stated)	KCNQ1 inh 14, Kir21 block -13 | KCNQ1 block val 99 | CHO KCNQ1 ctr inactive | KCNQ2 inh 96% | KCNQ1 KCNE1 spec 106%
COc1ccc(N=C2SC(CC(=O)Nc3cccc(Cl)c3)C(=O)N2Cc2ccco2)cc1 (configuration not stated)	KCNQ1 inh 12 | KCNQ1 block val 92 | CHO KCNQ1 ctr inactive | KCNQ1 ephys val inactive | KCNQ2 inh 93% | KCNQ1 KCNE1 spec 136%
Cc1ccc(S(=O)(=O)NCC(=O)N2CCOCCOCCOCC2)cc1	none
COc1ccccc1-c1ccc(SCc2cccc(C)c2)nn1	KCNQ1 inh 11 | KCNQ1 block val inactive | CHO KCNQ1 ctr inactive | KCNQ2 inh 60% | KCNQ1 KCNE1 spec inactive
Cc1ccc(C(C(=O)NC2CCCC2)N(C(=O)c2csnn2)C2CCCC2)o1 (configuration not stated)	none
CCOc1ccc(N=C2NC(=O)S/C2=C\c2ccc(N(C)C)cc2)cc1	KCNQ1 inh 10 | KCNQ1 block val 181 | CHO KCNQ1 ctr inactive | KCNQ2 inh inactive | KCNQ1 KCNE1 spec inactive
CCS(=O)(=O)c1ncc(Cl)c(C(=O)Nc2ccccc2OC)n1	KCNQ1 inh 11 | KCNQ1 block val 73 | CHO KCNQ1 ctr inactive | KCNQ2 inh 63% | KCNQ1 KCNE1 spec 66%
COc1cc(NS(=O)(=O)c2ccc(NC(=S)NC(=O)c3sc4cc(F)ccc4c3Cl)cc2)nc(OC)n1	none
S=C(Nc1ccccc1)N1CCc2ccccc21	none
NCCOc1ccc(C23CC4CC(CC(C4)C2)C3)cc1	KCNQ1 inh 7, Kir21 block -4.7 | KCNQ1 block val 147 | CHO KCNQ1 ctr inactive | KCNQ1 ephys val active | KCNQ2 inh inactive | KCNQ1 KCNE1 spec inactive
COc1cccc(C(=O)Nc2ccc3nc(N4CCOCC4)cc(C)c3c2)c1	KCNQ1 inh 7 | KCNQ1 block val active | CHO KCNQ1 ctr inactive | KCNQ1 ephys val inactive | KCNQ2 inh inactive | KCNQ1 KCNE1 spec inactive
CC(C)(C)C(=O)O/N=C1\CCS(=O)(=O)c2sccc21	none
Cc1nn(-c2ccccc2)c(/N=C/c2ccccc2O)c1-c1ccccc1	KCNQ1 inh 6 | KCNQ1 block val 119 | CHO KCNQ1 ctr inactive | KCNQ1 ephys val inactive | KCNQ2 inh 109% | KCNQ1 KCNE1 spec 166%
COc1cccc(OC)c1Oc1ccc(C(F)(F)F)cn1	KCNQ1 inh 7 | KCNQ1 block val 85 | CHO KCNQ1 ctr inactive | KCNQ2 inh inactive | KCNQ1 KCNE1 spec 82%
Cc1ccc(NC(=S)NC2CCCCC2)cc1S(=O)(=O)N(C)C	KCNQ1 inh 7 | KCNQ1 block val 132 | CHO KCNQ1 ctr inactive | KCNQ1 ephys val inactive | KCNQ2 inh 107% | KCNQ1 KCNE1 spec inactive
CCOC(=O)c1cc(CC)sc1NC(=O)CC1Sc2ccc(C(F)(F)F)cc2NC1=O (configuration not stated)	none
Cc1ccc(O)c(-c2cc3ccccc3[nH]2)c1	KCNQ1 inh 10 | KCNQ1 block val 132 | CHO KCNQ1 ctr inactive | KCNQ2 inh inactive | KCNQ1 KCNE1 spec 166%
CCCCN(C(=O)CSc1nnnn1C)C1CCS(=O)(=O)C1 (configuration not stated)	none (no result: KCNK9 block, KCNQ1 pot, hERG protect, KCNQ1 inh, Kir21 block)
COc1ccc(C(=O)OCc2c(F)cccc2Cl)cc1S(=O)(=O)N1CCOCC1	none (no result: KCNK9 block, KCNQ1 pot, hERG protect, KCNQ1 inh, Kir21 block)
O=S(=O)(Nc1nc2ccccc2nc1Cl)c1cccc(C(F)(F)F)c1	KCNQ1 inh 7 | KCNQ1 block val 42 | CHO KCNQ1 ctr inactive | KCNQ2 inh 63% | KCNQ1 KCNE1 spec 34%
Cc1onc(-c2c(F)cccc2Cl)c1C(=O)Nc1nnc(-c2ccccc2)s1	none
Cc1cc(N2CCC(C)CC2)nc(NCc2ccccc2)n1	KCNQ1 inh 7, Kir21 block -13 | KCNQ1 block val 46 | CHO KCNQ1 ctr inactive | KCNQ2 inh inactive | KCNQ1 KCNE1 spec inactive
O=C(c1cc2ccccc2o1)N(Cc1ccco1)Cc1cccs1	KCNQ1 inh 7 | KCNQ1 block val 120 | CHO KCNQ1 ctr 0.36 | KCNQ2 inh 91% | KCNQ1 KCNE1 spec 190%
O=[N+]([O-])c1ccc(S(=O)(=O)N2CCN=C2SCc2ccc(F)cc2)cc1	none
O=S(=O)(c1ccc2[nH]c3c(c2c1)CCCC3)N1CCCCC1	KCNQ1 inh 9 | KCNQ1 block val 88 | CHO KCNQ1 ctr inactive | KCNQ1 ephys val active | KCNQ2 inh 75% | KCNQ1 KCNE1 spec 110%
Cc1nn(C)c(Nc2ccc(Br)cc2)c1Br	KCNQ1 inh 6 | KCNQ1 block val 88 | CHO KCNQ1 ctr inactive | KCNQ1 ephys val inactive | KCNQ2 inh inactive | KCNQ1 KCNE1 spec 44%
O=C(O)c1ccc(N=NNc2cccc([N+](=O)[O-])c2)cc1	none
Cc1cccc(NS(=O)(=O)c2ccc(C3CCCCC3)cc2)c1	KCNQ1 inh 7 | KCNQ1 block val inactive | CHO KCNQ1 ctr inactive | KCNQ2 inh inactive | KCNQ1 KCNE1 spec inactive
